Test results from ChEMBL document CHEMBL4680254, “Design, synthesis and discovery of 2(1H)-quinolone derivatives for the treatment of pulmonary fibrosis through inhibition of TGF-β/smad dependent and independent pathway” (Eur J Med Chem, 2020).
Values belong to the compound of their own block, whether it stands above or below them. The source made the active and inactive calls. No cut-off for these calls is given here.

Experiments:
[1] = Effect on total p38 expression in TGFbeta-stimulated rat NRK-49F at 20 to 40 uM preincubated for 1 to 2 hrs followed by TGF-beta stimulation and measured after 1 hr by Western blot analysis; assay type: tissue-based; conditions: dose lower 20 µM, time lower 2 hrs, dose upper 40 µM, time upper 3 hrs
In short: (§1)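 NRK-49F cells were pretreated with or without compound (20 and 40 µM) for 1 or 2 h, then stimulated with TGF-β 5 ng/mL for 1 h. Lysates were made in RIPA with PMSF and protease inhibitors, and 30–40 µg protein was run on 10–12% SDS-PAGE and moved to PVDF. Blots were probed for phospho- and total Smad2, Smad3, p38 and ERK1/2, with GAPDH as loading control and ECL detection.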

[2] = AUC (0 to t) in Sprague-Dawley rat at 5 mg/kg, iv; assay type: ADME, organism-based; parameters: dose 5 mg/kg; conditions: in vivo
In short: (§2)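 Rats received a single 5 mg/kg dose, either intravenously or orally. AUC0-t was derived from plasma concentration–time curves after that one dose. n = 5 per the reported oral data.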

[3] = Effect on total […] expression in TGFbeta-stimulated rat NRK-49F at 20 to 40 uM preincubated for 1 to 2 hrs followed by TGF-beta stimulation and measured after 1 hr by Western blot analysis; conditions: dose lower 20 µM, time lower 2 hrs, dose upper 40 µM, time upper 3 hrs; in short: as §1
[4] = tested on: Mus musculus; experiment: Anti-fibrotic activity in C57BL/6 mouse model of bleomycin-induced lung fibrosis assessed as suppression of smad3 phosphorylation level in lung at 50 to 100 mg/kg, po administered for 30 days starting from day 1 post bleomycin treatment by immunohistochemistry staining based microscopic analysis; assay type: functional, organism-based; conditions: dose 50-100 mg/kg, time 30.0 day
In short: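 Male C57BL/6 mice, 8 weeks, got intratracheal bleomycin 3 U/kg in 0.075 mL saline, then daily oral dosing days 1–30. Left lungs were formalin-fixed (10%, 24 h) and paraffin-embedded; 5 µm sections were incubated with antibody at 4 °C overnight for immunohistochemistry of phospho-Smad3 and imaged by microscopy.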

[5] = molecular target: Mothers against decapentaplegic homolog 3 (Rattus norvegicus) (UniProt P84025); experiment: Inhibition of TGF-beta induced SMAD3 phosphorylation in rat NRK-49F cells at 20 to 40 uM pretreated with compound for 1 to 2 hrs followed by TGF-beta stimulation for 1 hr by Western blot analysis; assay type: cell-based; conditions: dose 20-40 µM, time 2-3 hrs; in short: as §1
[6] = Half life in Sprague-Dawley rat at 5 mg/kg, po; assay type: ADME, organism-based; conditions: in vivo
In short: (§3)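 Rats were given a single 5 mg/kg dose intravenously or orally, and plasma concentration–time curves were followed. t1/2, tmax, AUC0-t and oral bioavailability (n = 5) were derived from these curves.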

[7] = Cytotoxicity against rat NRK-49F cells assessed as cell survival rate at 10 uM incubated for 72 hrs by MTT assay; assay type: cell-based; conditions: read-out: Activity
In short: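 NRK-49F cells were seeded at 0.5×10^5 cells/ml, cultured overnight, then exposed to compound 10 µM for 72 h. MTT was added and incubated 4 h, formazan dissolved in DMSO and absorbance read. Survival = (treated − zero)/(blank − zero) A ×100%, done in triplicate.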

[8] = AUC (0 to t) in Sprague-Dawley rat at 5 mg/kg, po; assay type: ADME, organism-based; parameters: dose 5 mg/kg; conditions: in vivo; in short: as §2
[9] = Tmax in Sprague-Dawley rat at 5 mg/kg, po; assay type: ADME, organism-based; conditions: in vivo; in short: as §3
[10] = Effect on total Smad2 expression in TGFbeta-stimulated rat NRK-49F at 20 to 40 uM preincubated for 1 to 2 hrs followed by TGF-beta stimulation and measured after 1 hr by Western blot analysis; conditions: dose lower 20 µM, time lower 2 hrs, dose upper 40 µM, time upper 3 hrs; in short: as §1
[11] = tested on: Mus musculus; experiment: Anti-fibrotic activity in C57BL/6 mouse model of bleomycin-induced lung fibrosis assessed as survival rate at 50 to 100 mg/kg, po administered for 30 days starting from day 1 post bleomycin treatment; assay type: functional, organism-based; conditions: dose 50-100 mg/kg, time 30.0 day
In short: (§4)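 Survival was followed in male C57BL/6 mice (8 weeks, n=10 per group) after one intratracheal bleomycin dose of 3 U/kg in 0.075 mL saline. Oral dosing was daily, days 1–30 (prevention) or days 8–21 (treatment), with survival curves plotted.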

[12] = tested on: Mus musculus; experiment: Anti-fibrotic activity in C57BL/6 mouse model of bleomycin-induced lung fibrosis assessed as reduction in collagen deposition by measuring hydroxyproline content in lung at 50 to 100 mg/kg, po administered for 30 days starting from day 1 post bleomycin treatment; assay type: functional, organism-based; conditions: dose 50-100 mg/kg, time 30.0 day
In short: (§5)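 In the bleomycin mouse model (male C57BL/6, 8 weeks, 3 U/kg intratracheal in saline, n=10 per group), daily oral dosing ran days 1–30 or days 8–21. Right lungs were dried, acid hydrolysed, filtered and brought to pH 6.5–8.0. Hydroxyproline was read by chloramine-T spectrophotometry with a kit.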

[13] = Effect on total Smad3 expression in TGFbeta-stimulated rat NRK-49F at 20 to 40 uM preincubated for 1 to 2 hrs followed by TGF-beta stimulation and measured after 1 hr by Western blot analysis; conditions: dose lower 20 µM, time lower 2 hrs, dose upper 40 µM, time upper 3 hrs; in short: as §1
[14] = Oral bioavailability in Sprague-Dawley rat at 5 mg/kg; assay type: ADME, organism-based; conditions: in vivo; in short: as §3
[15] = tested on: Mus musculus; experiment: Anti-fibrotic activity in C57BL/6 mouse model of bleomycin-induced lung fibrosis assessed as reduction in collagen deposition by measuring hydroxyproline content in lung at 100 mg/kg, po administered for […] starting from day 8 post bleomycin treatment; assay type: functional, organism-based; conditions: time 14.0 day; in short: as §5
[16] = Half life in Sprague-Dawley rat at 5 mg/kg, iv; assay type: ADME, organism-based; conditions: in vivo; in short: as §3
[17] = tested on: Mus musculus; experiment: Anti-fibrotic activity in C57BL/6 mouse model of bleomycin-induced lung fibrosis assessed as protection of alveolar tissue structure at 50 to 100 mg/kg, po administered for 30 days starting from day 1 post bleomycin treatment by hematoxylin and eosin staining based microscopic analysis; assay type: functional, organism-based; conditions: dose 50-100 mg/kg, time 30.0 day
In short: (§6)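 Male C57BL/6 mice, 8 weeks old, n=10 per group; lung fibrosis from one intratracheal instillation of bleomycin 3 U/kg in 0.075 mL saline, saline-only controls. Daily oral dosing days 1–30 (prevention) or days 8–21 (treatment). Left lungs fixed in 10% formalin 24 h, paraffin-embedded, 5 µm sections stained with H&E (also Masson's trichrome) and examined by microscopy.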

[18] = tested on: NRK-49F; experiment: Inhibition of TGF-beta induced p38 phosphorylation in rat NRK-49F cells at 20 to 40 uM pretreated with compound for 1 to 2 hrs followed by TGF-beta stimulation for 1 hr by Western blot analysis; assay type: cell-based; conditions: dose 20-40 µM, time 2-3 hrs; in short: as §1
[19] = tested on: L929; experiment: Antimigratory activity in mouse L929 cells assessed as inhibition of TGF-beta-induced cell migration at 10 uM incubated for 24 hrs by wound healing assay; assay type: functional, cell-based
In short: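 Mouse L929 fibroblasts (MEM, 10% FBS, 37 °C, 5% CO₂) were grown to confluence and scratched with a pipette tip to a 100 µm wound. They were then kept in serum-free medium with or without TGF-β 5 ng/ml and compound 10 µM for 24 h. Wounds were imaged by light microscopy at 0, 12 and 24 h.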

[20] = tested on: Mus musculus; experiment: Anti-fibrotic activity in C57BL/6 mouse model of bleomycin-induced lung fibrosis assessed as reduction in inflammatory cell infiltration at 50 to 100 mg/kg, po administered for 30 days starting from day 1 post bleomycin treatment by hematoxylin and eosin staining based microscopic analysis; assay type: functional, organism-based; conditions: dose 50-100 mg/kg, time 30.0 day; in short: as §6
[21] = tested on: NRK-49F; experiment: Inhibition of TGF-beta-induced collagen-1 protein expression in rat NRK-49F cells at 20 to 40 uM incubated for 24 hrs by Western blotting analysis; assay type: functional, cell-based; conditions: dose 20-40 µM
[22] = Tmax in Sprague-Dawley rat at 5 mg/kg, iv; assay type: ADME, organism-based; conditions: in vivo; in short: as §3
[23] = tested on: Mus musculus; experiment: Anti-fibrotic activity in C57BL/6 mouse model of bleomycin-induced lung fibrosis assessed as protection of alveolar tissue structure at 100 mg/kg, po administered for […] starting from day 8 post bleomycin treatment by hematoxylin and eosin staining based microscopic analysis; assay type: functional, organism-based; conditions: time 14.0 day; in short: as §6
[24] = tested on: Mus musculus; experiment: Anti-fibrotic activity in C57BL/6 mouse model of bleomycin-induced lung fibrosis assessed as survival rate at 50 mg/kg, po administered for […] starting from day 8 post bleomycin treatment; assay type: functional, organism-based; conditions: time 14.0 day; in short: as §4
[25] = tested on: NRK-49F; experiment: Inhibition of TGF-beta-induced alpha-SMA protein expression in rat NRK-49F cells at 20 to 40 uM incubated for 24 hrs by Western blotting analysis; assay type: functional, cell-based; conditions: dose 20-40 µM
[26] = molecular target: Mothers against decapentaplegic homolog 2 (Rattus norvegicus) (UniProt O70436); experiment: Inhibition of TGF-beta induced SMAD2 phosphorylation in rat NRK-49F cells at 20 to 40 uM pretreated with compound for 1 to 2 hrs followed by TGF-beta stimulation for 1 hr by Western blot analysis; assay type: cell-based; conditions: dose 20-40 µM, time 2-3 hrs; in short: as §1
[27] = molecular target: Mitogen-activated protein kinase 1 and 3 (ERK2 and ERK1) (Rattus norvegicus) (UniProt P63086+P21708); experiment: Inhibition of TGF-beta induced ERK1/2 phosphorylation in rat NRK-49F cells at 20 to 40 uM pretreated with compound for 1 to 2 hrs followed by TGF-beta stimulation for 1 hr by Western blot analysis; assay type: cell-based; conditions: dose 20-40 µM, time 2-3 hrs; in short: as §1
[28] = tested on: NRK-49F; experiment: Inhibition of TGF-beta-induced collagen accumulation in rat NRK-49F cells at 10 uM incubated for 2 days by PSR staining based microscopic analysis relative to control; assay type: functional; conditions: 48 h, time 2 day
In short: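 NRK-49F cells were grown 3 days in DMEM with 5% FBS, then 2 days in DMEM with 1% ITS. Next came 2 days with TGF-β 5 ng/ml plus or minus compound 10 µM. Cells were fixed in 4% paraformaldehyde and stained 4 h with 0.1% Picrosirius Red, then rinsed with acetic acid. Dye was eluted with 0.1 M NaOH and OD read at 540 nm. Inhibition = […] ×100%, in triplicate.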

[29] = tested on: Mus musculus; experiment: Anti-fibrotic activity in C57BL/6 mouse model of bleomycin-induced lung fibrosis assessed as reduction in inflammatory cell infiltration at 50 mg/kg, po administered for 30 days starting from day 1 post bleomycin treatment by hematoxylin and eosin staining based microscopic analysis; assay type: functional, organism-based; conditions: time 30.0 day; in short: as §6
[30] = tested on: Mus musculus; experiment: Anti-fibrotic activity in C57BL/6 mouse model of bleomycin-induced lung fibrosis assessed as reduction in collagen deposition by measuring hydroxyproline content in lung at 50 mg/kg, po administered for […] starting from day 8 post bleomycin treatment; assay type: functional, organism-based; conditions: time 14.0 day; in short: as §5
[31] = tested on: Mus musculus; experiment: Anti-fibrotic activity in C57BL/6 mouse model of bleomycin-induced lung fibrosis assessed as protection of alveolar tissue structure at 50 mg/kg, po administered for 30 days starting from day 1 post bleomycin treatment by hematoxylin and eosin staining based microscopic analysis; assay type: functional, organism-based; conditions: time 30.0 day; in short: as §6
[32] = tested on: Mus musculus; experiment: Anti-fibrotic activity in C57BL/6 mouse model of bleomycin-induced lung fibrosis assessed as reduction in collagen deposition by measuring hydroxyproline content in lung at 50 mg/kg, po administered for 30 days starting from day 1 post bleomycin treatment; assay type: functional, organism-based; conditions: time 30.0 day; in short: as §5
[33] = tested on: Mus musculus; experiment: Anti-fibrotic activity in C57BL/6 mouse model of bleomycin-induced lung fibrosis assessed as protection of alveolar tissue structure at 50 mg/kg, po administered from day 8 to day 21 post bleomycin treatment by hematoxylin and eosin staining based microscopic analysis; conditions: time 14.0 day
[34] = tested on: Mus musculus; experiment: Anti-fibrotic activity in C57BL/6 mouse model of bleomycin-induced lung fibrosis assessed as survival rate at 50 mg/kg, po administered for 30 days starting from day 1 post bleomycin treatment; assay type: functional, organism-based; conditions: time 30.0 day; in short: as §4

Chain of Mothers against decapentaplegic homolog 2 (Rattus norvegicus) (O70436 whole entry): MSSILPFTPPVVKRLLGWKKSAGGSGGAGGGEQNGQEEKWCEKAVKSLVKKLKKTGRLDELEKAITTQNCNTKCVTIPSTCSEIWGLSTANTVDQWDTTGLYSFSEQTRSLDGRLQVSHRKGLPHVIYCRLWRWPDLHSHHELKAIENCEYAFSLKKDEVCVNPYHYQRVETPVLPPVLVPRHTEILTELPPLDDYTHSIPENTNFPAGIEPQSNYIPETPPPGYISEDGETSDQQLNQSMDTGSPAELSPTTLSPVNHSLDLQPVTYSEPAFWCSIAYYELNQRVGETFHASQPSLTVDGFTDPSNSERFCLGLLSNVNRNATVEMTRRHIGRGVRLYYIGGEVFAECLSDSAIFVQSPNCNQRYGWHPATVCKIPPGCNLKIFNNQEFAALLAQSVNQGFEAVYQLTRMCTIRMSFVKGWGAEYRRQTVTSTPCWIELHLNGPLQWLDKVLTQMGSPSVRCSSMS
Chain of Mothers against decapentaplegic homolog 3 (Rattus norvegicus) (P84025 whole entry, looked up): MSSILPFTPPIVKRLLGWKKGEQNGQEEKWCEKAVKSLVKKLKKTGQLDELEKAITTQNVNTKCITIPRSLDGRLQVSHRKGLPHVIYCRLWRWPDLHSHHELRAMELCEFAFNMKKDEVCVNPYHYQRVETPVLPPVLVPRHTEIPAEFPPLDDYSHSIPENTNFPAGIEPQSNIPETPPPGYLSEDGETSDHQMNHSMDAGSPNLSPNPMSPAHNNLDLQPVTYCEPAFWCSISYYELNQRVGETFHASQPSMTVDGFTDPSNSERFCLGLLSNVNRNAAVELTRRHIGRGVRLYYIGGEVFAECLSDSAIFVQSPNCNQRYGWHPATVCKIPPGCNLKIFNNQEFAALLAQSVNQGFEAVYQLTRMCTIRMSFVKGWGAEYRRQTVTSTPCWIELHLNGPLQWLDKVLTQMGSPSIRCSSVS
Chain of Mitogen-activated protein kinase 1 and 3 (ERK2 and ERK1) (Rattus norvegicus) (P21708 whole entry, looked up): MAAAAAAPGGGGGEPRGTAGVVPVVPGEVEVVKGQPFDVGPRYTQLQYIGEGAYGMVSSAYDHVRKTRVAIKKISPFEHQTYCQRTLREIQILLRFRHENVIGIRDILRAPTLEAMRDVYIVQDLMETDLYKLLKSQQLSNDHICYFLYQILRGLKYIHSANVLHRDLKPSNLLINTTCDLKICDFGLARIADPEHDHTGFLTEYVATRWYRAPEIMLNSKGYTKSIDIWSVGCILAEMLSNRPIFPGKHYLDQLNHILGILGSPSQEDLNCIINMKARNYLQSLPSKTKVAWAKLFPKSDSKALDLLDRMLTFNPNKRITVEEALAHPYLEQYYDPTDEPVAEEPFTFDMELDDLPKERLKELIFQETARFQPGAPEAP
Chain of Mitogen-activated protein kinase 1 and 3 (ERK2 and ERK1) (Rattus norvegicus) (P63086 whole entry, looked up): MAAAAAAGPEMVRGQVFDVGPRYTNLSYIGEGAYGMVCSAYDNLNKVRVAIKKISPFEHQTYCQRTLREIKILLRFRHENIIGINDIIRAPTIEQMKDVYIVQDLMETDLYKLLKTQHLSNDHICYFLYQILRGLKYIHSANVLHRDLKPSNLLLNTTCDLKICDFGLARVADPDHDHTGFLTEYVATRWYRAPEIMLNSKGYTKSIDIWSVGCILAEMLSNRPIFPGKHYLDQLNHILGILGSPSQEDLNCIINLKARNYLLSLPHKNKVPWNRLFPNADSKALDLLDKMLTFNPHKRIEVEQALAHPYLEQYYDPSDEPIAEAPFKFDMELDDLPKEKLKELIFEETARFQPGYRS

- AUC(0-t) [2]: 13100 ng·h/mL
- inhibition [5]: Dose-dependent effect
- half-life [6]: 3.5 h
- AUC(0-t) [8]: 5460 ng·h/mL
- Tmax [9]: 4.33 h
- bioavailability [14]: 41.5%
- half-life [16]: 4.39 h
- Tmax [22]: 4.8 min
- inhibition [26]: Dose-dependent effect
- inhibition [27]: Active
Compound: O=C(CN1CCN(C(=O)C2CC2)CC1)Nc1ccc(Oc2cc(=O)[nH]c3ccccc23)c(F)c1
- Activity [1]: Non-Toxic
- Activity [3]: Non-Toxic
- Activity [4]: Active
- viability at 72 h, 10 µM [7]: 97.5%
- Activity [10]: Non-Toxic
- Activity [11]: Active
- Activity [12]: Active
- Activity [13]: Non-Toxic
- Activity [15]: Active
- Activity [17]: Active
- inhibition [18]: Active
- inhibition [19]: Active
- Activity [20]: Active
- inhibition [21]: Active
- Activity [23]: Active
- Activity [24]: Active
- inhibition [25]: Active
- inhibition at 10 µM [28]: 87.5%

- bioavailability [14]: 12%
Compound: COC(=O)c1ccc2c(c1)NC(=O)/C2=C(\Nc1ccc(N(C)C(=O)CN2CCN(C)CC2)cc1)c1ccccc1 [NINTEDANIB]
- Activity [29]: Active
- Activity [30]: inactive
- Activity [31]: Active
- Activity [32]: Active
- inhibition [19]: Active
- inhibition [21]: Active
- inhibition [25]: Active
- Activity [33]: inactive
- inhibition at 10 µM [28]: 95.5%
- Activity [34]: Active
